# From ChEMBL document CHEMBL4811287, “Discovery of dronedarone and its analogues as NLRP3 inflammasome inhibitors with potent anti-inflammation activity” (Bioorg Med Chem Lett, 2021)
# pIC50: −log10 of the molar value. The source made the active and inactive calls. The calls are words filed in the database; no cut-off is given here.
# Legend:
# [1] = Inhibition of Cl- channel in human monocytes assessed as inhibition of ATP-induced NLRP3 inflammasome-activation mediated IL-1beta release; assay type: cell-based; details: Monocyte
# [2] = Inhibition of ATP-sensitive K+ channel in LPS-activated human monocytes assessed as inhibition of NLRP3 inflammasome activation-mediated IL-1beta release; assay type: cell-based; details: Monocyte
# [3] = Inhibition of K+ channel in LPS-primed mouse bone marrow derived macrophages assessed as inhibition of NLRP3 inflammasome activation-mediated IL-1beta release; assay type: tissue-based; details: BMDM
# [4] = biological target: NACHT, LRR and PYD domains-containing protein 3 (Mus musculus, UniProt Q8R4B8); test: (§1) Inhibition of NLRP3 inflammasome in LPS-primed mouse J774.A1 cells assessed as reduction in IL-1beta secretion preincubated with compound for 1 hr followed by nigericin stimulation for 1 hr by ELISA; assay type: cell-based
# NACHT, LRR and PYD domains-containing protein 3, sequence (Q8R4B8 whole entry, the tested form may be a part): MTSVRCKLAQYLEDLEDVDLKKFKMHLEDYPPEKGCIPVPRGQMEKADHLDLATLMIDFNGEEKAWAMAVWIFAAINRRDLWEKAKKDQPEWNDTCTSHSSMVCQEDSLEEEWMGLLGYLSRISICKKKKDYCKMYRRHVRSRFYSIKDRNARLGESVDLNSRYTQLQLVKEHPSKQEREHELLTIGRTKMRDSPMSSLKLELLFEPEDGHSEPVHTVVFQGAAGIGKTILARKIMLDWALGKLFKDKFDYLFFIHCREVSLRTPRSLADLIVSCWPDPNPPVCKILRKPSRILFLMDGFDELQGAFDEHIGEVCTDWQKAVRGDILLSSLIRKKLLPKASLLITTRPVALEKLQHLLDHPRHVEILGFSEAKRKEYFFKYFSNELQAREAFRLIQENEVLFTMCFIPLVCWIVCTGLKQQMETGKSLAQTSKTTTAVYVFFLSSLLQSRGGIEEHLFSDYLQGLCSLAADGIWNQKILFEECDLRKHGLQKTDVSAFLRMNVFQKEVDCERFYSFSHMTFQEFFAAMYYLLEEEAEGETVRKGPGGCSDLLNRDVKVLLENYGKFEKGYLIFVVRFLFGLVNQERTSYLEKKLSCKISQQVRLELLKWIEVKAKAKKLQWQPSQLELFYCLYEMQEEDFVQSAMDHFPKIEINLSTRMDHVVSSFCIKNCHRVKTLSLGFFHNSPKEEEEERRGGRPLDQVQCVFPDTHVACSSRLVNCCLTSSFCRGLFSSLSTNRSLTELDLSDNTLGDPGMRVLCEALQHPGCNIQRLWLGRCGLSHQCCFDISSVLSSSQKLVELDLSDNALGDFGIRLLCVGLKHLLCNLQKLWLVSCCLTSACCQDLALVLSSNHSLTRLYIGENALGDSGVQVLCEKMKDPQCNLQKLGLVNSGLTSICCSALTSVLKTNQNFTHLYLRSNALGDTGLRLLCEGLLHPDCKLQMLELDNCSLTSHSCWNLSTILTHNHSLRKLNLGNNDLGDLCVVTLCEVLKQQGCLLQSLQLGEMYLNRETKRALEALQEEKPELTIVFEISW
# In short: (§2)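 J774A.1 murine macrophages primed with LPS, exposed to compound at indicated doses for 1 h, then stimulated with nigericin for another 1 h; IL-1β released into supernatant measured by ELISA.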
# Microglia = test: Inhibition of Ca2+ channel in mouse microglial cells assessed as inhibition of Abeta-stimulated NLRP3 inflammasome activation-mediated IL-1beta release at 36 nM by ELISA; assay type: cell-based
# [5] = biological target: NACHT, LRR and PYD domains-containing protein 3 (Mus musculus) (UniProt Q8R4B8); test: Inhibition of NLRP3 inflammasome in LPS/nigericin-stimulated mouse J774.A1 cells assessed as effect on pro-IL-1beta expression level in cell lysates by Western blot analysis; assay type: subcellular
# NACHT, LRR and PYD domains-containing protein 3 (Mus musculus), sequence (Q8R4B8 whole entry, the tested form may be a part): as above
# In short: (§3)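 LPS-primed J774A.1 cells treated with compound, then nigericin-activated; NLRP3-related proteins analysed by Western blot in cell supernatant (caspase-1 p20, IL-1β) and cell lysate.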
# J774.A1 = test: Effect on NLRP3 expression in LPS/nigericin-stimulated mouse J774.A1 cell lysates by western blot analysis; assay type: functional, subcellular; in short: as §3
# Mus musculus [6] = test: Antiinflammatory activity against LPS-induced sepsis C57BL/6 mouse model assessed as decrease in serum IL-1beta level at 100 mg/kg, ip administered as single dose prior to LPS challenge by ELISA; assay type: functional; details: C57BL/6, ip
# In short: (§4)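 C57BL/6 mice given 100 mg/kg ahead of intraperitoneal LPS injection. Serum and peritoneal lavage fluid collected and cytokines (IL-1β, IL-6, TNF-α) quantified by ELISA. n = 5 per group, means ± SEM, compared against LPS-only group.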
# [7] = biological target: NACHT, LRR and PYD domains-containing protein 3 (Mus musculus) (UniProt Q8R4B8); test: Inhibition of NLRP3 inflammasome in LPS/nigericin-stimulated mouse J774.A1 cells assessed as effect on ASC expression level in cell lysates by Western blot analysis; assay type: subcellular; in short: as §3
# Mus musculus [8] = test: Antiinflammatory activity against LPS-induced sepsis C57BL/6 mouse model assessed as decrease in peritoneal fluid IL-1beta level at 100 mg/kg, ip administered as single dose prior to LPS challenge by ELISA; assay type: functional; details: C57BL/6, ip; in short: as §4
# [9] = biological target: NACHT, LRR and PYD domains-containing protein 3 (Mus musculus) (UniProt Q8R4B8); test: Inhibition of NLRP3 inflammasome in LPS/nigericin-stimulated mouse J774.A1 cells assessed as reduction in caspase 1 p20 level in cell supernatants by Western blot analysis; details: dose 1-20 µM; in short: as §3
# Mus musculus [10] = test: Antiinflammatory activity against LPS-induced sepsis C57BL/6 mouse model assessed as decrease in serum IL-6 level at 100 mg/kg, ip administered as single dose prior to LPS challenge by ELISA; assay type: functional; details: C57BL/6, ip; in short: as §4
# Mus musculus [11] = test: Antiinflammatory activity against LPS-induced sepsis C57BL/6 mouse model assessed as decrease in peritoneal fluid TNF-alpha level at 100 mg/kg, ip administered as single dose prior to LPS challenge by ELISA; assay type: functional, organism-based; in short: as §4
# [12] = biological target: NACHT, LRR and PYD domains-containing protein 3 (Mus musculus) (UniProt Q8R4B8); test: as §1; assay type: cell-based; details: time 2.0 hrs; in short: as §2
# [13] = biological target: NACHT, LRR and PYD domains-containing protein 3 (Mus musculus) (UniProt Q8R4B8); test: Inhibition of NLRP3 inflammasome in LPS/nigericin-stimulated mouse J774.A1 cells assessed as reduction in IL-1beta level in cell supernatant by Western blot analysis; details: dose 1-20 µM; in short: as §3
# Mus musculus [14] = test: Antiinflammatory activity against LPS-induced sepsis C57BL/6 mouse model assessed as decrease in serum TNF-alpha level at 100 mg/kg, ip administered as single dose prior to LPS challenge by ELISA; assay type: functional; details: C57BL/6, ip; in short: as §4
# Mus musculus [15] = test: Antiinflammatory activity against LPS-induced sepsis C57BL/6 mouse model assessed as decrease in peritoneal fluid IL-6 level at 100 mg/kg, ip administered as single dose prior to LPS challenge by ELISA; assay type: functional; details: C57BL/6, ip; in short: as §4
# [16] = biological target: NACHT, LRR and PYD domains-containing protein 3 (Mus musculus) (UniProt Q8R4B8); test: Inhibition of NLRP3 inflammasome in LPS/nigericin-stimulated mouse J774.A1 cells assessed as effect on pro-caspase-1 expression level in cell lysates by Western blot analysis; assay type: subcellular; in short: as §3
compound,measurement,setting,value
C=C(CC)C(=O)c1ccc(OCC(=O)O)c(Cl)c1Cl [ETHACRYNIC ACID],pIC50,[1],5.52
COc1ccc(Cl)cc1C(=O)NCCc1ccc(S(=O)(=O)NC(=O)NC2CCCCC2)cc1 [GLYBURIDE],pIC50,[2],4.92
"CC(O)CC(=O)O (stereo not drawn) [3-HYDROXYBUTYRIC ACID, (+/-)-]",pIC50,[3],2.70
CCCCc1oc2ccc(NC(C)=O)cc2c1C(=O)c1ccc(OCCCN(CCCC)CCCC)cc1,pIC50,[4],5.17
CCCCc1oc2ccc(S(=O)(=O)NC)cc2c1C(=O)c1ccc(OCCCN(CCCC)CCCC)cc1,pIC50,[4],4.65
CCCCc1oc2ccc(S(=O)(=O)NOC)cc2c1C(=O)c1ccc(OCCCN(CCCC)CCCC)cc1,pIC50,[4],4.08
CCCCc1oc2ccc(NC(=O)c3ccccc3)cc2c1C(=O)c1ccc(OCCCN(CCCC)CCCC)cc1,pIC50,[4],4.88
CCCCc1oc2ccc(S(=O)(=O)NCCN(C)C)cc2c1C(=O)c1ccc(OCCCN(CCCC)CCCC)cc1,pIC50,[4],< 4.00
CCCCC(=O)Nc1ccc2oc(CCCC)c(C(=O)c3ccc(OCCCN(CCCC)CCCC)cc3)c2c1,pIC50,[4],5.24
CCCCc1oc2ccc(NC(=O)Nc3ccc(OC)cc3)cc2c1C(=O)c1ccc(OCCCN(CCCC)CCCC)cc1,pIC50,[4],4.61
CCCCc1oc2ccc(NC(=O)c3ccc(OC)cc3)cc2c1C(=O)c1ccc(OCCCN(CCCC)CCCC)cc1,pIC50,[4],< 4.00
CCCCc1oc2ccc(NS(=O)(=O)c3ccc(C)cc3)cc2c1C(=O)c1ccc(OCCCN(CCCC)CCCC)cc1,pIC50,[4],4.60
CCCCc1oc2ccc(NS(C)(=O)=O)cc2c1C(=O)c1ccc(OCCCN(CCCC)CCCC)cc1 [DRONEDARONE],pIC50,[4],5.16
CCCCc1oc2ccc(NC(=O)NCCC)cc2c1C(=O)c1ccc(OCCCN(CCCC)CCCC)cc1,pIC50,[4],4.72
CCCCc1oc2ccc(NS(=O)(=O)c3ccc(F)cc3)cc2c1C(=O)c1ccc(OCCCN(CCCC)CCCC)cc1,pIC50,[4],4.90
CCCCc1oc2ccc(NS(=O)(=O)CC)cc2c1C(=O)c1ccc(OCCCN(CCCC)CCCC)cc1,pIC50,[4],4.72
CCCCc1oc2ccc(NC(=O)C(C)(C)C)cc2c1C(=O)c1ccc(OCCCN(CCCC)CCCC)cc1,pIC50,[4],5.04
C=CS(=O)(=O)Nc1ccc2oc(CCCC)c(C(=O)c3ccc(OCCCN(CCCC)CCCC)cc3)c2c1,pIC50,[4],4.60
CCCCc1oc2ccc(NC(=O)Nc3ccc(C#N)cc3)cc2c1C(=O)c1ccc(OCCCN(CCCC)CCCC)cc1,pIC50,[4],4.73
CCCCc1oc2ccc(NS(=O)(=O)c3ccccc3)cc2c1C(=O)c1ccc(OCCCN(CCCC)CCCC)cc1,pIC50,[4],4.97
CCCCc1oc2ccc(NS(=O)(=O)C3CCCCC3)cc2c1C(=O)c1ccc(OCCCN(CCCC)CCCC)cc1,pIC50,[4],4.60
CCCCc1oc2ccc(NS(=O)(=O)N(C)C)cc2c1C(=O)c1ccc(OCCCN(CCCC)CCCC)cc1,pIC50,[4],4.87
CCCCc1oc2ccc(NS(=O)(=O)NC(C)C)cc2c1C(=O)c1ccc(OCCCN(CCCC)CCCC)cc1,pIC50,[4],5.12
CCCCc1oc2ccc(S(=O)(=O)N(C)C)cc2c1C(=O)c1ccc(OCCCN(CCCC)CCCC)cc1,pIC50,[4],4.21
CCCCc1oc2ccc(NC(=O)NC3CCCCC3)cc2c1C(=O)c1ccc(OCCCN(CCCC)CCCC)cc1,pIC50,[4],4.13
CCCCc1oc2ccc(NS(=O)(=O)c3ccc(C(F)(F)F)cc3)cc2c1C(=O)c1ccc(OCCCN(CCCC)CCCC)cc1,pIC50,[4],4.09
CCCCc1oc2ccc(NS(=O)(=O)c3cccnc3)cc2c1C(=O)c1ccc(OCCCN(CCCC)CCCC)cc1,pIC50,[4],4.48
CCCCc1oc2ccc(S(=O)(=O)N(CCC)CCC)cc2c1C(=O)c1ccc(OCCCN(CCCC)CCCC)cc1,pIC50,[4],< 4.00
COCCOC(=O)C1=C(C)NC(C)=C(C(=O)OC(C)C)C1c1cccc([N+](=O)[O-])c1 (stereo not given),inhibition,Microglia,48%
CCCCc1oc2ccc(NC(=O)Nc3ccc(Cl)cc3)cc2c1C(=O)c1ccc(OCCCN(CCCC)CCCC)cc1,pIC50,[4],4.79
CCCCc1oc2ccc(N)cc2c1C(=O)c1ccc(OCCCN(CCCC)CCCC)cc1,pIC50,[4],< 4.00
CCCCc1oc2ccc(NS(=O)(=O)C3CC3)cc2c1C(=O)c1ccc(OCCCN(CCCC)CCCC)cc1,pIC50,[4],4.34
CCCCc1oc2ccccc2c1C(=O)c1ccc(OCCCN(CCCC)CCCC)cc1,pIC50,[4],< 4.00
CCCCc1oc2ccc(NS(=O)(=O)c3ccc(OC)cc3)cc2c1C(=O)c1ccc(OCCCN(CCCC)CCCC)cc1,pIC50,[4],4.55
CCCCc1oc2ccc(S(=O)(=O)NC(C)C)cc2c1C(=O)c1ccc(OCCCN(CCCC)CCCC)cc1,pIC50,[4],4.37
CCCCc1oc2ccc(S(N)(=O)=O)cc2c1C(=O)c1ccc(OCCCN(CCCC)CCCC)cc1,pIC50,[4],4.57
CCCCc1oc2ccc(NC(=O)Nc3ccc(C)cc3)cc2c1C(=O)c1ccc(OCCCN(CCCC)CCCC)cc1,pIC50,[4],4.15
CCCCc1oc2ccc(NC(=O)NC3CCCC3)cc2c1C(=O)c1ccc(OCCCN(CCCC)CCCC)cc1,pIC50,[4],4.60
CCCCc1oc2ccc(NS(=O)(=O)NC)cc2c1C(=O)c1ccc(OCCCN(CCCC)CCCC)cc1,pIC50,[4],4.94
CCCCc1oc2ccc(NC(=O)C(C)C)cc2c1C(=O)c1ccc(OCCCN(CCCC)CCCC)cc1,inhibition,[5],inactive
same,Activity,J774.A1,inactive
same,inhibition in vivo at 100 mg/kg,Mus musculus [6],42%
same,inhibition,[7],inactive
same,inhibition in vivo at 100 mg/kg,Mus musculus [8],22%
same,inhibition,[9],Dose-Dependent Effect
same,inhibition in vivo at 100 mg/kg,Mus musculus [10],0%
same,Activity,Mus musculus [11],inactive
same,inhibition,[12],Dose-Dependent Effect
same,pIC50,[4],5.41
same,inhibition,[13],Dose-Dependent Effect
same,inhibition in vivo at 100 mg/kg,Mus musculus [14],18%
same,inhibition in vivo at 100 mg/kg,Mus musculus [15],2%
same,inhibition,[16],inactive
C=CC(=O)Nc1ccc2oc(CCCC)c(C(=O)c3ccc(OCCCN(CCCC)CCCC)cc3)c2c1,pIC50,[4],4.57
CCCCc1oc2ccc(NC(=O)NC(C)C)cc2c1C(=O)c1ccc(OCCCN(CCCC)CCCC)cc1,pIC50,[4],4.88
